Source: PubChem BioAssay (several laboratories)
Shown are actives, neighbours in structure and some others; about 27% of the full set was active somewhere.
CYP2C19 activ – cytochrome P450 2C19 (human) activation; P33261; 96,000 tested, under 10 active; activation factor at 5 µM; recombinant CYP2C19, luciferin-H EGE luminescence; stronger effect = higher value; 0 = fully inhibited enzyme, 1 = untreated enzyme;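 active = activation factor of at least 2 at 5 µM in the primary screen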;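 also: 0 = wells with 2.5 mM tranylcypromine and 1 = vehicle-only wells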
CYP2C19 inhib – inhibitors of human CYP2C19; P33261; CYP2C19 Supersomes, luciferin-H EGE luminescence, 30 min; inhibition, % at 5 µM; hit rate 21% among 96,000; AID 778;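 active = CYP2C19 inhibition above a set limit at 5 µM in the primary screen, cut at about 50% in these data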;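 also: plate controls were negative control wells for no effect and 2.5 mM tranylcypromine positive control for full effect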
HIV Rev-RRE inh – disrupts HIV-1 Rev binding to RRE RNA; Rev peptide-RRE RNA binding, FRET; hit rate 0.79% among 97,000; P05866; inhibition, % at 8 µM;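 active = inhibition above the screen-wide mean plus 3 SD, cut at about 35% in these data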;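 also: 0% = median DMSO wells and 100% = median Neomycin B control wells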
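System: Cy5-labelled duplex RRE RNA binding fluorescein-labelled HIV Rev peptide; Signal: fluorescein-to-Cy5 FRET, 480 nm excitation; Also added: labelled Rev peptide; Compound: one concentration, 8 µM nominal; Buffer or medium: HEPES pH 7.5 salt buffer with EDTA; Read-out: % inhibition of FRET ratio versus controls; Schedule: 5 min preincubation and 15 min binding, 25 °C.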
Cav32 inh – inhibitors of human Cav3.2 T-type calcium channel; O95180; Cav3.2-expressing cells, Fluo-4 calcium fluorescence FDSS; stronger effect = lower value; B-score at 10 µM; hit rate 4% among 100,000; AID 449739;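 active = single-dose well whose peak fluorescence ratio is a statistical outlier from its plate by either plate-standardised score or position-corrected B-score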
CYP2C9 inh – inhibitors of human CYP2C9; P11712; CYP2C9 Supersomes, luciferin-H conversion, luminescence; inhibition, % at 5 µM; hit rate 20% among 96,000;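 active = blocking of liver enzyme CYP2C9 beyond about 50% at 5 µM, limit read from the data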
Target sequence (P11712 whole entry, looked up): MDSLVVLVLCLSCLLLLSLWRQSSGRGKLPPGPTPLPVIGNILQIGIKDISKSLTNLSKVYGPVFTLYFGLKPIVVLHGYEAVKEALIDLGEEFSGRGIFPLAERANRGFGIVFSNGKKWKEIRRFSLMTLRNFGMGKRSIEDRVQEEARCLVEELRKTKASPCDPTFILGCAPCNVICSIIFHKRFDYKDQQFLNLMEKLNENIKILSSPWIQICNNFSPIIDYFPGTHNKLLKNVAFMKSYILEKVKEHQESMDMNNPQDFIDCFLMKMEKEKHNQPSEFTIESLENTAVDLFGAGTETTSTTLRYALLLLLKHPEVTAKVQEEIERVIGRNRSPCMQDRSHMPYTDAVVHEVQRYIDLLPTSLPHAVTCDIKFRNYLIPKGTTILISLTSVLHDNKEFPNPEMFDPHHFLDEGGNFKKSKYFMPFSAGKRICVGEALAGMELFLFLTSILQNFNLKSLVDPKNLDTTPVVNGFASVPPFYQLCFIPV
CYP2C9 act – increases human cytochrome P450 2C9 activity. activation factor at 5 µM. hit rate 1.4% among 96,000. recombinant CYP2C9, luciferin-H conversion, luminescence; stronger effect = higher value; factor 1 = untreated enzyme, 0 = blocked. AID 1024. P11712;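 active = activation factor of 2 or more for CYP2C9 at a 5 µM dose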;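 also: 0 = sulfaphenazole-blocked wells and 1 = vehicle-only wells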
* hit, by the source's call.

Results for CCCCNC(=O)c1onc(CSc2ccccc2CC)c1C(=O)O ?
CYP2C19 activ: 0.8; CYP2C19 inhib: 16; HIV Rev-RRE inh: 2; Cav32 inh: -0.89; CYP2C9 inh: 72*; CYP2C9 act: 0.3

How did N#CCC(CNc1ncc(C(F)(F)F)cc1Cl)OC(=O)c1ccc(Cl)cc1Cl (configuration not stated) do in these assays?
CYP2C19 activ: 0.7; CYP2C19 inhib: 30; HIV Rev-RRE inh: 9; Cav32 inh: -1.8; CYP2C9 inh: 50*; CYP2C9 act: 0.5

Results for CCOc1ccccc1NC(=O)CN(c1ccc(C)cc1)S(=O)(=O)c1c(C)noc1C ?
CYP2C19 activ: 0; CYP2C19 inhib: 99*; HIV Rev-RRE inh: 8; Cav32 inh: -4.7*; CYP2C9 inh: 96*; CYP2C9 act: 0

What do the screens show for `Cn1c(Sc2ccccc2Cl)c(C=O)c2ccccc21`?
CYP2C19 activ: 0.6; CYP2C19 inhib: 40; HIV Rev-RRE inh: 2; CYP2C9 inh: 36; CYP2C9 act: 0.6

What do the screens show for `CCN(CC)CCNC(=O)c1ccc(Cl)c(S(=O)(=O)N2CCCCCC2)c1`?
CYP2C19 activ: 1; CYP2C19 inhib: -3; HIV Rev-RRE inh: -4; Cav32 inh: 0.76; CYP2C9 inh: 72*; CYP2C9 act: 0.3

How did N#CC1=C(N)SC(N)=C(C#N)C1c1ccc(C(F)(F)F)cc1 do in these assays?
CYP2C19 activ: 0.6; CYP2C19 inhib: 44; HIV Rev-RRE inh: 42*; Cav32 inh: -1.5; CYP2C9 inh: 38; CYP2C9 act: 0.6

How did COc1ccc(-c2cn3c(C)c(C(=O)NCc4ccc5c(c4)OCO5)sc3n2)cc1 do in these assays?
HIV Rev-RRE inh: -1; Cav32 inh: 0.42

Results for COc1cc(CNc2ccc(C)c(C)c2)cc(OC)c1OC ?
CYP2C19 activ: 0.1; CYP2C19 inhib: 91*; Cav32 inh: -0.42; CYP2C9 inh: 58*; CYP2C9 act: 0.4

What do the screens show for `Cc1nc2nc(SCC(=O)NCc3ccco3)nn2c(C)c1Cc1c(F)cccc1Cl`?
CYP2C19 activ: 0.6; CYP2C19 inhib: 43; HIV Rev-RRE inh: 3; Cav32 inh: -2.2; CYP2C9 inh: 88*; CYP2C9 act: 0.1

How did c1cncc(-c2nc(-c3ccco3)cs2)c1 do in these assays?
CYP2C19 activ: 0.7; CYP2C19 inhib: 28; HIV Rev-RRE inh: 16; Cav32 inh: -0.18; CYP2C9 inh: 0; CYP2C9 act: 1

How did Cc1ccc(OCc2nc(C#N)c(NCCCn3ccnc3)o2)cc1 do in these assays?
CYP2C19 activ: 0; CYP2C19 inhib: 99*; HIV Rev-RRE inh: 5; Cav32 inh: -0.22; CYP2C9 inh: 91*; CYP2C9 act: 0.1

How did Cc1cc(NCc2ccccc2)nc(N2CCOCC2)n1 do in these assays?
CYP2C19 activ: 1; CYP2C19 inhib: -3; HIV Rev-RRE inh: 2; Cav32 inh: -0.37; CYP2C9 inh: -1; CYP2C9 act: 1

What do the screens show for `COc1cccc(NC(=O)Nc2ccc3nsnc3c2)c1`?
CYP2C19 activ: 1; CYP2C19 inhib: -1; HIV Rev-RRE inh: -2; Cav32 inh: -1.1; CYP2C9 inh: 64*; CYP2C9 act: 0.4

How did CCOc1ccc(-c2nc(N)nc(C)c2-c2ccc(OC)c(OC)c2)c(O)c1 do in these assays?
CYP2C19 activ: 1; CYP2C19 inhib: 4; HIV Rev-RRE inh: 3; Cav32 inh: -0.61; CYP2C9 inh: 5; CYP2C9 act: 0.9

How did CCOC(=O)c1c(C)nc(-c2ccccc2)nc1N do in these assays?
CYP2C19 activ: 0.2; CYP2C19 inhib: 82*; HIV Rev-RRE inh: 4; Cav32 inh: 0.41; CYP2C9 inh: 67*; CYP2C9 act: 0.3

Results for Cc1ccc(-c2noc(CCCc3ccccc3)n2)cc1 ?
CYP2C19 activ: 1; CYP2C19 inhib: -5; HIV Rev-RRE inh: 21; Cav32 inh: 0.46; CYP2C9 inh: -8; CYP2C9 act: 1.1

What do the screens show for `Cc1nc(C(=O)Nc2ccc(F)cc2)nn1-c1ccc([N+](=O)[O-])cc1`?
CYP2C19 activ: 1; CYP2C19 inhib: 5; HIV Rev-RRE inh: -3; Cav32 inh: 0.11; CYP2C9 inh: 20; CYP2C9 act: 0.8

How did CCCCc1nc(NCCNC(=O)c2ccccc2)c(C#N)c2c1CSC(C)(C)C2 do in these assays?
CYP2C19 activ: 1; CYP2C19 inhib: 1; HIV Rev-RRE inh: 10; Cav32 inh: -4.5*; CYP2C9 inh: 33; CYP2C9 act: 0.7

How did CC(=O)Nc1ccc(NS(=O)(=O)c2cn(C)c(=O)n(C)c2=O)cc1 do in these assays?
CYP2C19 activ: 1.2; CYP2C19 inhib: -17; HIV Rev-RRE inh: 4; Cav32 inh: 1.4; CYP2C9 inh: -15; CYP2C9 act: 1.2
